The record followed here is ChEMBL document CHEMBL3856248, “2-Benzylidene-1-indanone derivatives as inhibitors of monoamine oxidase” (Bioorg Med Chem Lett, 2016).

The IC50 is the concentration at which inhibition is half-maximal.

Data set [1] has as its target T1, Amine oxidase [flavin-containing] B (Homo sapiens, UniProt P27338).
T1 sequence (P27338 whole entry): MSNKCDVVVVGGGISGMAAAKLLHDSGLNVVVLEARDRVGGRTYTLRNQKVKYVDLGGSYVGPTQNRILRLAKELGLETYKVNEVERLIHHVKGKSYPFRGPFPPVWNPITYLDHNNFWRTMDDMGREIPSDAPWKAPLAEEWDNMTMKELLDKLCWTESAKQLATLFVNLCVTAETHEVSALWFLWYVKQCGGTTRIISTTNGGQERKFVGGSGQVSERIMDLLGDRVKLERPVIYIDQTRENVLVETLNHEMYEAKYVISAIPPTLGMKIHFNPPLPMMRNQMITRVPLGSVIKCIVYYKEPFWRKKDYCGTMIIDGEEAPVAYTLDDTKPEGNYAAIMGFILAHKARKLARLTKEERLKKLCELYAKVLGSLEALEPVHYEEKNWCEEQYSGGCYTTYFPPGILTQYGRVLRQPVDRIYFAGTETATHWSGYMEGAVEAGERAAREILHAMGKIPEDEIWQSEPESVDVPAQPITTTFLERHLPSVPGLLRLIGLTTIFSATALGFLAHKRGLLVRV
The data set is described as follows: Inhibition of recombinant human MAO-B using kynuramine as substrate after 20 mins by fluorescence spectrophotometric analysis. The method, boiled down: (§1)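 Recombinant human enzyme incubated with kynuramine and test inhibitor at 37 °C for 20 min; stopped with 2 N NaOH. The 4-hydroxyquinoline product is read at endpoint by fluorescence in alkaline medium. Inhibitor-free controls run each time.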

The species entered for data set [2] is Homo sapiens. Put plainly: Selectivity index, ratio of IC50 for recombinant human MAO-A to IC50 for recombinant human MAO-B. In outline:
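Ratio of IC50 for MAO-A to IC50 for MAO-B. Both are from the kynuramine fluorescence assay with recombinant human enzymes (37 °C, 20 min, endpoint 4-hydroxyquinoline).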

For data set [3], the target named is T2, Amine oxidase [flavin-containing] A (Homo sapiens, UniProt P21397).
T2 sequence (P21397 whole entry): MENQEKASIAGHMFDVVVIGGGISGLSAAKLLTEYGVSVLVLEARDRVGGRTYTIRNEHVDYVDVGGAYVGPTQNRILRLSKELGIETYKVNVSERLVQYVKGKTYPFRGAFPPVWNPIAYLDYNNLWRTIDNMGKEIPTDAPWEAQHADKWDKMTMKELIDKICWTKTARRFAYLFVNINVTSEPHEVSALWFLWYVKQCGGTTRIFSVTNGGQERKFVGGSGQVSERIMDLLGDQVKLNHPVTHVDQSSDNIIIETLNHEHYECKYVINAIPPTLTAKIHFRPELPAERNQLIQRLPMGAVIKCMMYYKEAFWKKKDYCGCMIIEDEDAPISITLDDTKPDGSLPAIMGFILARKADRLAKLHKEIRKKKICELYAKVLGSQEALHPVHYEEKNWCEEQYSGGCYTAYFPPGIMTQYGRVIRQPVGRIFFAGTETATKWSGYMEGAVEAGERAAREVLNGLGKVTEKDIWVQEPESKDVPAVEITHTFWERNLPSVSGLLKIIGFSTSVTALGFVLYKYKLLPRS
Put plainly: Inhibition of recombinant human MAO-A using kynuramine as substrate after 20 mins by fluorescence spectrophotometric analysis. In outline: as §1

For data set [4], the target named is T2, Amine oxidase [flavin-containing] A. Put plainly: Reversible inhibition of recombinant human MAO-A assessed as residual activity pre-incubated at 4 times IC50 for 15 mins followed by dialysis for 24 hrs and subsequent kynuramine addition measured after 20 mins by fluorescence spectrophotometric analysis relative to untreated control.
The target is the same in data set [5]. The data set is described as follows: Reversible inhibition of recombinant human MAO-A assessed as residual activity pre-incubated at 4 times IC50 for 15 mins followed by kynuramine addition measured after 20 mins by fluorescence spectrophotometric analysis relative to untreated control. The method, boiled down: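 Undialysed comparison: MAO-A is pre-incubated 15 min with inhibitor at 4 × IC50 without dialysis. Residual activity is measured after kynuramine addition as in the IC50 assay (37 °C, 20 min, 2 N NaOH stop, fluorescence of 4-hydroxyquinoline). It is expressed relative to the inhibitor-free control.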

For data set [6] the target is unchanged. Put plainly: Irreversible inhibition of recombinant human MAO-A assessed as residual activity pre-incubated at 4 times IC50 for 15 mins followed by dialysis for 24 hrs and subsequent kynuramine addition measured after 20 mins by fluorescence spectrophotometric analysis relative to untreated control.
Data set [7] addresses T3, Amine oxidase [flavin-containing] B (Rattus norvegicus, UniProt P19643).
T3 sequence (P19643 whole entry): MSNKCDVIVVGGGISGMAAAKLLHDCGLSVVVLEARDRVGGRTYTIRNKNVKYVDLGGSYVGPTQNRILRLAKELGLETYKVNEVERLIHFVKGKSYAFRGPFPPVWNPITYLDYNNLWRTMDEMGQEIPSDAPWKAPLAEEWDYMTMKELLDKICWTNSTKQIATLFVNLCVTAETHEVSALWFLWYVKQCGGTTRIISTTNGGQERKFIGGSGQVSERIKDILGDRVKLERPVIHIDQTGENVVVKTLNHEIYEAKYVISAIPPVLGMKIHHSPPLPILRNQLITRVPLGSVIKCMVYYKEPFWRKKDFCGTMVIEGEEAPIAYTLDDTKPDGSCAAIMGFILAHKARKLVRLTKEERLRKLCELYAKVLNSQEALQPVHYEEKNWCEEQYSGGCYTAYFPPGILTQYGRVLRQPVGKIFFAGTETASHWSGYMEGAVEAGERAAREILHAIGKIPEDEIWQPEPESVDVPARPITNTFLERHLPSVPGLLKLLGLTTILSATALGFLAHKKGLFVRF
Put plainly: Inhibition of Sprague-Dawley rat brain mitochondrial MAO-B using DMAPEA as substrate by HPLC analysis.

The target in data set [8] is T4, Amine oxidase [flavin-containing] A (Rattus norvegicus, UniProt P21396).
T4 sequence (P21396 whole entry): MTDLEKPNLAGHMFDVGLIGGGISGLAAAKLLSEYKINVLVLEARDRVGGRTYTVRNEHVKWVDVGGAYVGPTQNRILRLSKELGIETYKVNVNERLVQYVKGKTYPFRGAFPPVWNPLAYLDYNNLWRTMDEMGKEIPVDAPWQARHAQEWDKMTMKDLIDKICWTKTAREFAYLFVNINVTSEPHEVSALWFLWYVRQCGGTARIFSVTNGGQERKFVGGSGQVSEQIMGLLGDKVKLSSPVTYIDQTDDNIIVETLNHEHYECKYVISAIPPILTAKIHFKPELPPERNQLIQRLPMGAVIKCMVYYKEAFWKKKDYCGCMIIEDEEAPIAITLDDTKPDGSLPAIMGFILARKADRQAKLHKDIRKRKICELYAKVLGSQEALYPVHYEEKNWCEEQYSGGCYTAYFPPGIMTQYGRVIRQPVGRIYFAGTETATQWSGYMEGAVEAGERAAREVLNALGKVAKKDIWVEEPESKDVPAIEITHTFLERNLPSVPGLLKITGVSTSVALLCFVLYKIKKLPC
The data set is described as follows: Inhibition of Wistar rat liver mitochondrial MAO-A using […] as substrate after 1 hr by spectrophotometric analysis.

A value given as a limit tells only on which side of the number the result lay.

As to `COc1ccc2c(c1)C/C(=C\c1ccccc1)C2=O`, the IC50 in data set [1] amounted to 9.2 nM. Moreover, in data set [2], the Ratio IC50 is over 10900.

On to `O=C1/C(=C/c2cccc(Br)c2)Cc2cc(O)ccc21`, for which the values for the IC50 in data set [3] and in data set [1] were 131 nM and 13 nM, respectively. Also, the Ratio IC50 in data set [2] was 10. Further, the Activity was determined as 99% in data set [4] and 50% in data set [5].

Consider `O=C1/C(=C/c2ccccc2)Cc2ccccc21`, for which the IC50 in data set [3] was 5430 nM; in data set [1], 2570 nM. Further, the Ratio IC50 in data set [2] came to 2.1.

As for `O=C1/C(=C/c2ccc(Cl)c(Cl)c2)Cc2cc(O)ccc21`, the values for the IC50 in data set [3] and in data set [1] were 235 nM and 14 nM, respectively. Further, the Ratio IC50 in data set [2] was determined as 17.

With `C#CCN(C)Cc1ccccc1` [PARGYLINE], the Activity in data set [6] is 1.7%.

In data set [7], `COc1ccc2c(c1)C(=O)/C(=C/c1ccccc1OC)O2` gave an IC50 of 11600 nM.

Take `O=C1/C(=C/c2ccc(F)cc2)Cc2cc(O)ccc21`: the values for the IC50 in data set [3] and in data set [1] were 679 nM and 47 nM, respectively. In data set [2], the Ratio IC50 was 14.

For the molecule `CC(C)c1ccc(/C=C2\Cc3cc(O)ccc3C2=O)cc1`, the IC50 in data set [3] worked out at 961 nM; in data set [1], 215 nM. The Ratio IC50 in data set [2] stood at 4.5.

Regarding `N#Cc1ccc(/C=C2\Cc3cc(O)ccc3C2=O)cc1`, the half-maximal inhibitory concentration (IC50) in data set [3] was determined as 2080 nM; in data set [1], 316 nM. The Ratio IC50 in data set [2] came out at 6.6.

Turning to `CN(C)c1ccc(/C=C2\Cc3cc(O)ccc3C2=O)cc1`, the results for the IC50 in data set [3] and in data set [1] were 1720 nM and 768 nM, respectively. Moreover, in data set [2], the Ratio IC50 stood at 2.2.

Turning to `COc1ccc2c(c1)C/C(=C\c1ccc(N(C)C)cc1)C2=O`, the IC50 in data set [3] amounted to 11500 nM; in data set [1], 60 nM. Besides, the Ratio IC50 in data set [2] came to 192.

Turning to `O=C1/C(=C/c2ccccc2)Cc2cc(O)ccc21`, the IC50 in data set [3] turned out to be 1940 nM; in data set [1], 376 nM. For the same molecule, in data set [2], the Ratio IC50 turned out to be 5.2.

For the molecule `O=C1/C(=C/c2cccc(O)c2)Cc2cc(O)ccc21`, the IC50 amounted to 1200 nM in data set [3] and 966 nM in data set [1]. For the same molecule, in data set [2], the Ratio IC50 turned out to be 1.2.

With `N#Cc1cccc(/C=C2\Cc3cc(O)ccc3C2=O)c1`, the half-inhibitory concentration (IC50) came out at 444 nM in data set [3] and 130 nM in data set [1]. Moreover, in data set [2], the Ratio IC50 was found to be 3.4.

On to `Cc1ccc(/C=C2\Cc3cc(O)ccc3C2=O)cc1`, for which the IC50 in data set [3] came out at 3220 nM; in data set [1] it was 5.2 nM. For the same molecule, in data set [2], the Ratio IC50 was 619.

`O=C1/C(=C/c2cccc(Cl)c2)Cc2cc(O)ccc21`: the IC50 stood at 157 nM in data set [3] and 30 nM in data set [1]. The Ratio IC50 in data set [2] came to 5.2.

Consider `O=C1/C(=C/c2cccc(F)c2)Cc2cc(O)ccc21`, for which the figures for the IC50 in data set [3] and in data set [1] were 458 nM and 84 nM, respectively. In data set [2], the Ratio IC50 came out at 5.5.

As for `O=C1/C(=C/c2ccc(Br)cc2)Cc2cc(O)ccc21`, the IC50 in data set [3] was determined as 1050 nM; in data set [1], 5.3 nM. Also, in data set [2], the Ratio IC50 amounted to 198.

In the case of `O=C1/C(=C/c2ccc(O)cc2)Cc2cc(O)ccc21`, the values for the IC50 in data set [3] and in data set [1] were 1670 nM and 2740 nM, respectively. The Ratio IC50 in data set [2] was 0.6.

On to `COc1cccc(/C=C2\Cc3cc(O)ccc3C2=O)c1`, for which the IC50 in data set [3] stood at 1190 nM; in data set [1] it was 471 nM. In data set [2], the Ratio IC50 was 2.5.

The molecule `O=C(/C=C/c1ccc(O)cc1)c1ccc(O)cc1O` [ISOLIQUIRITIGENIN] showed a concentration for half-maximal inhibition (IC50) in data set [8] of 17300 nM.

For the molecule `Cc1cccc(/C=C2\Cc3cc(O)ccc3C2=O)c1`, the IC50 turned out to be 860 nM in data set [3] and 52 nM in data set [1]. Also, the Ratio IC50 in data set [2] worked out at 17.

Take `CN(C)c1ccc(/C=C2\Cc3ccccc3C2=O)cc1`: the results for the IC50 in data set [3] and in data set [1] were 1520 nM and 31 nM, respectively. Further, in data set [2], the Ratio IC50 came to 49.

`O=C1/C(=C/c2ccccc2)Cc2ccc(O)cc21`: the IC50 stood at 440 nM in data set [3] and 2420 nM in data set [1]. In data set [2], the Ratio IC50 was found to be 0.2.

As to `O=C1/C(=C/c2ccc(Cl)cc2)Cc2cc(O)ccc21`, the IC50 in data set [3] worked out at 741 nM; in data set [1], 13 nM. In addition, the Ratio IC50 in data set [2] came out at 57.
